≈ marks a conversion by molar mass, not a printed value. Residues, ends and D or L forms follow the SMILES beside them. *: point of attachment. βNA = c1ccc2cc(N*)ccc2c1

One assay concerns E. coli Kam3-AcrB. Briefly: Ethidium bromide. Type of assay: cell-based. Conditions: phosphonates 0.06 to 2 μg mL^−1; PaβN 20 μg mL^−1. The method, boiled down: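 E. coli Kam3-AcrB (pSYC plasmid encoding AcrB) was grown to mid-log phase in TS broth and pelleted at 5000×g for 5 min at 4 °C. Cells were washed twice in PBS pH 7.4 and adjusted to OD600 ≈0.5. Cells were treated with phosphonates (0.06–2 μg mL−1) or 0.1% DMSO for 12 h, then combined with EtBr, 25 mM glucose (final) and PaβN 20 μg mL−1. Fluorescence was read over 38 min, […], as RFU.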

Assay [1] has as its system E. faecalis KA247. Briefly: Agar well-diffusion, inhibition zone. The conditions noted are these: Enterococcus faecalis, KA247, read-out: Average diameter of inhibition zone (ZI). The class given is cell-based, Enterococcus faecalis. Put shortly: (§1)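 Clinical MDR isolates from complicated UTI patients. Suspensions were made in Tryptic Soya and Sabouraud broths from subcultures on Tryptic Soya and Sabouraud agar plates. Agar well diffusion followed CLSI guidelines, with test compounds applied at 10 μM in DMSO. Fosfomycin and fluconazole were positive controls and DMSO the negative control. Zone diameters were read in mm, in triplicate.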

Assay [2] has as its system S. aureus KA112. Briefly: Agar well-diffusion, inhibition zone. Type of assay: cell-based, Staphylococcus aureus. The conditions noted are these: Staphylococcus aureus, KA112, read-out: Average diameter of inhibition zone (ZI). The method, boiled down: as §1
Assay [3] deals with E. coli KA780. Briefly: Agar well-diffusion, inhibition zone. The class given is cell-based, Escherichia coli. Conditions: Escherichia coli, KA780, read-out: Average diameter of inhibition zone (ZI). The method, boiled down:
as §1

The subject of assay [4] is P. mirabilis KA320. Briefly: Agar well-diffusion, inhibition zone. The class given is cell-based, Proteus mirabilis. Conditions: Proteus mirabilis, KA320, read-out: Average diameter of inhibition zone (ZI). Put shortly:
as §1
For orientation: In agar diffusion tests the substance spreads into inoculated agar from a disc or well.

Assay [5] relates to C. albicans KA205. In words: Agar well-diffusion, inhibition zone. The class given is cell-based, Candida albicans. The conditions noted are these: Candida albicans, KA205, read-out: Average diameter of inhibition zone (ZI). Put shortly:
as §1

For assay [6], the system named is C. tropicalis KA205. Briefly: Agar well-diffusion, inhibition zone. Type of assay: cell-based, Candida tropicalis. The conditions noted are these: Candida tropicalis, KA205, read-out: Average diameter of inhibition zone (ZI). Put shortly:
as §1

The test system of assay [7] is E. faecalis KA247. In words: Broth microdilution MIC and MBC. Type of assay: cell-based. Conditions: Enterococcus faecalis, KA247, 24 h. (In general: Broth dilution looks for growth in wells or tubes with falling amounts of substance.)
For assay [8], the system named is S. aureus KA112. Briefly: Broth microdilution MIC and MBC. The conditions noted are these: Staphylococcus aureus. The class given is cell-based.
The subject of assay [9] is E. coli KA780. In words: Broth microdilution MIC and MBC. Type of assay: cell-based. The conditions noted are these: Escherichia coli.
Assay [10] has as its system P. mirabilis KA320. Briefly: Broth microdilution MIC and MBC. Type of assay: cell-based. Conditions: Proteus mirabilis.
The subject of assay [11] is C. albicans KA205. In words: Broth microdilution MIC and MFC. The class given is cell-based. Conditions: Candida albicans.
Assay [12] deals with C. tropicalis KA205. In words: Broth microdilution MIC and MFC. Conditions: Candida tropicalis. Type of assay: cell-based.
The test system of the next assay is bacterial isolates. In words: Broth microdilution MIC/MBC, bacterial panel. Conditions: pyrrole 6b versus thiophene 6a; bacteria. Type of assay: cell-based.

On to `NC(N)=NCCC[C@H](NC(=O)[C@@H](N)Cc1ccccc1)C(=O)Nc1ccc2ccccc2c1` [PAβN] (H-Phe-Arg-βNA), for which the EtBr accumulation result in the assay with E. coli Kam3-AcrB is “increases the accumulation of EtBr”.

Turning to `O=[N+]([O-])c1ccc(-c2nn(-c3ccccc3)c3sc(NC(c4ccc[nH]4)P(=O)(Oc4ccccc4)Oc4ccccc4)nc23)cc1` (stereo not shown) [Compound 6b, Diphenyl(((3-(4-nitrophenyl)-1-phenyl-1H-pyrazolo[4,3-d]thiazol-5-yl)amino)(1H-pyrrol-2-yl)methyl)phosphonate], the zone of inhibition at 10 µM was 22 ± 0.55 mm with E. faecalis KA247 [1]; 23 ± 0.77 mm in the assay on S. aureus KA112 [2]; 24 ± 0.86 mm in the assay with E. coli KA780 [3]; 22 ± 0.12 mm in the assay on P. mirabilis KA320 [4]; 21 ± 0.91 mm with C. albicans KA205 [5]; 21 ± 0.7 mm in the assay with C. tropicalis KA205 [6]. The minimum inhibitory concentration (MIC) with E. faecalis KA247 [7] was determined as 0.25 µg/mL (≈ 0.385 µM); with S. aureus KA112 [8] (KA112, 24 h) it was 0.125 µg/mL (≈ 0.193 µM); against E. coli KA780 [9] (KA780, 24 h) it was 0.125 µg/mL (≈ 0.193 µM); against P. mirabilis KA320 [10] (KA320, 24 h), 0.25 µg/mL (≈ 0.385 µM); against C. albicans KA205 [11] (KA205, 24 h), 0.25 µg/mL (≈ 0.385 µM); against C. tropicalis KA205 [12] (KA205, 24 h), 0.5 µg/mL (≈ 0.771 µM). The MBC in the assay on S. aureus KA112 [8] (KA112, read-out: MBC/MIC) is 0.5 µg/mL (≈ 0.771 µM); with E. coli KA780 [9] (KA780, read-out: MBC/MIC) it was 0.5 µg/mL (≈ 0.771 µM); with P. mirabilis KA320 [10] (KA320, read-out: MBC/MIC), 1 µg/mL (≈ 1.54 µM). In addition, the MFC with C. albicans KA205 [11] (KA205, read-out: MFC/MIC) worked out at 1 µg/mL (≈ 1.54 µM); in the assay with C. tropicalis KA205 [12] (KA205, read-out: MFC/MIC) it was 1 µg/mL (≈ 1.54 µM). Also, the “higher activity by MIC” value in the assay with bacterial isolates is given as roughly 8 folds.

By zone of inhibition is commonly meant the extent of the growth-free halo in a diffusion test. Usually MIC stands for the lowest concentration that inhibits growth of the organism. A low value points to inhibition by little substance.

(Values after PMC10685179 (RSC Advances, 2023).)
